High-throughput results deposited in PubChem by several laboratories.
MEKK2 mut-MEK5: signal of MEK5 binding to mutant human MEKK2 PB1 domain | bead flow cytometry, Alexa488-MEK5 binding to MEKK2 mutant | percent response, % at 10 µM | actives 0.35% (n = 290,000); in the data active = percent response above about 24%, passing the limit was not always enough
MEKK3 PB1 HTS: MEKK3-MEK5 PB1 interaction, increase or decrease; binding response (% of control), % at 10 µM; bead-based flow cytometry, Alexa488-MEK5 binding to MEKK3; actives lie on both sides; 0 = blocked by unlabeled MEK5, 100 = vehicle; actives 1.4% (n = 290,000); Q99759; AID 1529;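 active = binding response more than 3 SD above or below the average of its plate-row segment, actives on both sides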;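 note: Alexa488 bead fluorescence after subtracting the streptavidin-only scavenger bead signal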
Target sequence (Q99759 whole entry, looked up): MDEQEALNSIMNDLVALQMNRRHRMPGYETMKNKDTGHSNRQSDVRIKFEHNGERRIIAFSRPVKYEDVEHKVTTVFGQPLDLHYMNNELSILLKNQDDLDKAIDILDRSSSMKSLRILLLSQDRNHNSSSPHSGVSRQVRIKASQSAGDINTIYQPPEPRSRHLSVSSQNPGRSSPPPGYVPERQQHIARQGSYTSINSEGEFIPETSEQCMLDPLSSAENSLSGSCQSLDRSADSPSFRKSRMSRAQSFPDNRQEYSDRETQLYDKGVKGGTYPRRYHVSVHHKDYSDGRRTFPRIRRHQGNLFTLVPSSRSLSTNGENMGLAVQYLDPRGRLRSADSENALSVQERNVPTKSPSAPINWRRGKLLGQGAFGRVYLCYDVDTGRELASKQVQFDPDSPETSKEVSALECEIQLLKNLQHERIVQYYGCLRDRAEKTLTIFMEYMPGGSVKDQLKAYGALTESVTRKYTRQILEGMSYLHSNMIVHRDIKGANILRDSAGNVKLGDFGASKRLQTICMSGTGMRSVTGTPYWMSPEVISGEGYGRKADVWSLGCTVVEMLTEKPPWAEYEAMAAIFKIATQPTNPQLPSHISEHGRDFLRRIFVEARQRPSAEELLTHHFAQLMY
MEKK2wt PB1 HTS: raises or lowers MEK5 binding to wildtype human MEKK2 PB1 domain | Q9Y2U5 | bead flow cytometry, Alexa488-MEK5 binding to MEKK2 WT; actives lie on both sides | binding response (% of control), % at 10 µM | actives 1.1% (n = 290,000) | AID 1531; in the data active = binding response below about 67% or above about 130%
VIM-2 inhibitor: inhibitors of Pseudomonas aeruginosa VIM-2 metallo-beta-lactamase; actives 0.89% (n = 290,000); purified VIM-2, nitrocefin hydrolysis, epi-absorbance fluorescence; inhibition, % at 5.6 µM;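 active = inhibition above the mean of all tested compounds plus 3 SD, cutoff set per screening run, cut at about 7.5% in these data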;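 note: red hydrolysis product quenches plate fluorescence so inhibitors raise well fluorescence; 0% = enzyme with DMSO and 100% = DMSO without enzyme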
IMP-1 inh-1: blocks Pseudomonas aeruginosa IMP-1 metallo-beta-lactamase. purified IMP-1, nitrocefin hydrolysis, epi-absorbance fluorescence. inhibition, % at 5.6 µM. actives 0.45% (n = 290,000). AID 1556;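 active = inhibition above the mean plus 3 SD of all compounds in the same screening run, cut at about 4.5% in these data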;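 note: 0% = IMP-1 with DMSO and 100% = DMSO wells lacking enzyme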
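Assay system: purified IMP-1; Quantity: IMP-1 0.2 nM before substrate addition; Medium: HEPES buffer pH 7.1 with ZnSO4 and Brij 35; Incubation: 15 min enzyme–compound preincubation, then 25 min nitrocefin reaction, 25 °C; Signal: fluorescence quenching readout, ex 480/em 530 nm; Controls: DMSO with and without IMP-1; Repeats: singlicate testing.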
IMP-1 inh-2: selectivity counter-screen for VIM-2 inhibitors: IMP-1 metallo-beta-lactamase inhibitors; shares compounds with VIM-2 inhibitor; purified IMP-1, nitrocefin hydrolysis, epi-absorbance fluorescence; inhibition, % at 5.6 µM; 1,300 tested, under 10 active; AID 1856; call rule not given here;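 note: 0% = enzyme with vehicle and 100% = vehicle without enzyme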
VIM-2 FRET ctr: VIM-2 FRET inhibition, artifact counter-screen | shares compounds with VIM-2 inhibitor | purified VIM-2, CCF2 FRET substrate hydrolysis | inhibition, % at 5.6 µM | actives 23% (n = 1,300) | AID 1857;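 active = inhibition above the mean of all tested compounds plus 3 SD, cut at about 19% in these data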;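 note: 0% = VIM-2 plus DMSO and 100% = no enzyme wells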
TEM-1 counter: blocks E. coli TEM-1 beta-lactamase in VIM-2 selectivity screen | actives 3% (n = 1,300) | Purified TEM-1, nitrocefin hydrolysis, epi-absorbance fluorescence | inhibition, % at 5.6 µM | shares compounds with VIM-2 inhibitor;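 active = inhibition above that campaign's mean inhibition plus 3 SD, cut at about 0.46% in these data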;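 note: 0% = TEM-1 with DMSO and 100% = TEM-1 with 100 µM potassium clavulanate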
VIM-2 confirm 2: confirmation of P. aeruginosa VIM-2 metallo-beta-lactamase inhibitors; shares compounds with VIM-2 inhibitor; purified VIM-2, nitrocefin hydrolysis, epi-absorbance; inhibition, % at 5.6 µM; actives 96% (n = 1,300);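 active = inhibition of the VIM-2 beta-lactamase enzyme above about 11% from the earlier first-round screen, limit read from the data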;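 note: 0% = VIM-2 with DMSO and 100% = buffer wells without enzyme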
MEKK2wt confirm: raises or lowers MEK5 binding to wildtype human MEKK2, retest; shares compounds with MEKK3 PB1 HTS; bead flow cytometry, Alexa488-MEK5 binding to MEKK2 WT; actives lie on both sides; binding response (% of control), % at 10 µM; actives 2.4% (n = 5,900); in the data active = binding response below about 16% or above about 210%; inactive = in between
MEKK2mut-MEK5: signal of MEK5 binding to mutant human MEKK2, retest; shares compounds with MEKK3 PB1 HTS; bead flow cytometry, Alexa488-MEK5 binding to MEKK2 mutant; percent response, % at 10 µM; actives 2% (n = 5,900); AID 1893; in the data active = percent response mostly above about 71%, no sharp cut-off; inactive = mostly below about 38%;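 note: higher means compound restores mutant binding toward wildtype level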
MEKK3 confirm: confirmation of inhibitors of MEK5 binding to human MEKK3; shares compounds with MEKK3 PB1 HTS; bead flow cytometry, Alexa488-MEK5 binding to MEKK3; hits give low values; binding response (% of control), % at 10 µM; actives 1.8% (n = 5,900); AID 1894;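 active = binding response below 72% of control, or above a set upper limit, though filed actives all read lower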;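 note: 100% = DMSO only wells and 0% = binding blocked by excess unlabeled MEK5; lower values mean stronger disruption of MEK5 binding to MEKK3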
An asterisk follows results filed as active; [ ] = remark or other dose. Most compounds without a hit are left out; they make up all but 3.4% or so of the library.

Screening CCCC(=O)NC(Oc1ccccc1Cl)C(Cl)(Cl)Cl (configuration not stated) returned MEKK2 mut-MEK5 2, MEKK3 PB1 HTS 104, MEKK2wt PB1 HTS 101, VIM-2 inhibitor -1 and IMP-1 inh-1 -3.
Screening c1ccc2nc(OCCN3CC3)ccc2c1 returned MEKK2 mut-MEK5 32*, MEKK3 PB1 HTS 108, MEKK2wt PB1 HTS 181*, VIM-2 inhibitor -1, IMP-1 inh-1 -3, MEKK2wt confirm 135, MEKK2mut-MEK5 15 and MEKK3 confirm 103.
For COc1ccc(N=Cc2c(O)n(C)c(=O)n(C)c2=O)cc1 the results were MEKK2 mut-MEK5 10, MEKK3 PB1 HTS 107, MEKK2wt PB1 HTS 108, VIM-2 inhibitor 0 and IMP-1 inh-1 -2.
For CN(C)c1ccc(NC(=O)CN2C(=O)CN=C(c3ccccc3)c3cc(Cl)ccc32)cc1 the results were MEKK2 mut-MEK5 13, MEKK3 PB1 HTS 100, MEKK2wt PB1 HTS 110, VIM-2 inhibitor -2 and IMP-1 inh-1 4.5*.
`Cc1cccc(-n2c(-c3cccs3)nc3ccccc3c2=O)c1` gave MEKK2 mut-MEK5 0, MEKK3 PB1 HTS 130*, MEKK2wt PB1 HTS 100, VIM-2 inhibitor -2, IMP-1 inh-1 -4, MEKK2wt confirm 98, MEKK2mut-MEK5 -5 and MEKK3 confirm 103.
For Cc1cc(OCC(=O)NCc2cccnc2)c2c3c(c(=O)oc2c1)CCCC3 the results were MEKK2 mut-MEK5 8, MEKK3 PB1 HTS 99, MEKK2wt PB1 HTS 101, VIM-2 inhibitor 33*, IMP-1 inh-1 -3, IMP-1 inh-2 -3, VIM-2 FRET ctr -2, TEM-1 counter -9 and VIM-2 confirm 2 40*.
Screening Cc1cc(C(=O)C[N+]23CCN(CC2)CC3)c(C)n1-c1ccc(Br)cc1 returned MEKK2 mut-MEK5 12, MEKK3 PB1 HTS 146*, MEKK2wt PB1 HTS 158*, VIM-2 inhibitor 0, IMP-1 inh-1 -3, MEKK2wt confirm 120, MEKK2mut-MEK5 15 and MEKK3 confirm 106.
For OC(c1ccccc1)(c1ccccc1)C1CN2CCC1CC2 (configuration not stated) the results were MEKK2 mut-MEK5 -11, MEKK3 PB1 HTS 92, MEKK2wt PB1 HTS 83, VIM-2 inhibitor -3 and IMP-1 inh-1 -3.
O=P(O)(O)Oc1ccccc1P(=O)(c1ccccc1)c1ccccc1 was read as MEKK2 mut-MEK5 -3, MEKK3 PB1 HTS 99, MEKK2wt PB1 HTS 98, VIM-2 inhibitor 17*, IMP-1 inh-1 -3, IMP-1 inh-2 -3, VIM-2 FRET ctr 23*, TEM-1 counter -4 and VIM-2 confirm 2 21*.
COc1cc(C)c(CNCCc2c[nH]c3ccccc23)cc1C was read as MEKK2 mut-MEK5 26*, MEKK3 PB1 HTS 102, MEKK2wt PB1 HTS 123, VIM-2 inhibitor 0, IMP-1 inh-1 -2, MEKK2wt confirm 82, MEKK2mut-MEK5 -3 and MEKK3 confirm 69*.
Screening CN(C)C(=O)OCc1n(C)cc[n+]1C returned MEKK2 mut-MEK5 -1, MEKK3 PB1 HTS 102, MEKK2wt PB1 HTS 101, VIM-2 inhibitor -3 and IMP-1 inh-1 -4.
Screening O=C1C2CCCN2C(c2cccc(Cl)c2)N1c1ccccn1 (configuration not stated) returned MEKK2 mut-MEK5 -17, MEKK3 PB1 HTS 0.0*[inhibitor], MEKK2wt PB1 HTS 0.0*[inhibitor], VIM-2 inhibitor 0, IMP-1 inh-1 -5, MEKK2wt confirm 102, MEKK2mut-MEK5 2 and MEKK3 confirm 101.
For Cc1cc(=O)oc2c(C)c(OCC(=O)N3CCN(Cc4ccccc4)CC3)ccc12 the results were MEKK2 mut-MEK5 4, MEKK3 PB1 HTS 101, MEKK2wt PB1 HTS 102, VIM-2 inhibitor 45*, IMP-1 inh-1 -4, IMP-1 inh-2 -3, VIM-2 FRET ctr -1, TEM-1 counter -8 and VIM-2 confirm 2 60*.
Screening CCOC(=O)C1=C(N)OC2=C(C(=O)CCC2)C12C(=O)Nc1ccccc12 (configuration not stated) returned MEKK2 mut-MEK5 8, MEKK3 PB1 HTS 104, MEKK2wt PB1 HTS 106, VIM-2 inhibitor -2 and IMP-1 inh-1 -3.
CCN(CC(=O)Nc1ccc(C#N)c(Cl)c1)CC(=O)NC(C)(C)C was read as MEKK2 mut-MEK5 -15, MEKK3 PB1 HTS 104, MEKK2wt PB1 HTS 87, VIM-2 inhibitor -2 and IMP-1 inh-1 -4.
`CN1CCC(N(C)c2nc(-c3ccccc3)nc3ccccc23)CC1` gave MEKK2 mut-MEK5 4, MEKK3 PB1 HTS 103, MEKK2wt PB1 HTS 118, VIM-2 inhibitor 21*, IMP-1 inh-1 -6, IMP-1 inh-2 -1, VIM-2 FRET ctr -3, TEM-1 counter -4 and VIM-2 confirm 2 33*.
`COC(=O)C(O)(c1ccc(NC(=S)NC(=O)c2ccc(Cl)cc2Cl)c(C)c1)C(F)(F)F` (configuration not stated) gave MEKK2 mut-MEK5 -1, MEKK3 PB1 HTS 107, MEKK2wt PB1 HTS 97, VIM-2 inhibitor -3 and IMP-1 inh-1 -2.
`CCOc1cccc(CNCCc2c(C)[nH]c3ccc(OC(F)(F)F)cc23)c1O` gave MEKK2 mut-MEK5 19, MEKK3 PB1 HTS 104, MEKK2wt PB1 HTS 150*, VIM-2 inhibitor -1, IMP-1 inh-1 0, MEKK2wt confirm 177, MEKK2mut-MEK5 48 and MEKK3 confirm 104.
Screening COc1cc(CN2CC=C(c3ccc(F)cc3)CC2)cc(OC)c1 returned MEKK2 mut-MEK5 2, MEKK3 PB1 HTS 102, MEKK2wt PB1 HTS 115, VIM-2 inhibitor 0 and IMP-1 inh-1 -1.
C#CC1(O)C=CC2C3CCC4=CC(=O)CCC4C3CCC21CC (configuration not stated) was read as MEKK2 mut-MEK5 4, MEKK3 PB1 HTS 108, MEKK2wt PB1 HTS 105, VIM-2 inhibitor -2 and IMP-1 inh-1 -2.
CCOc1c(Cl)cc(CNCCc2c[nH]c3ccccc23)cc1OC was read as MEKK2 mut-MEK5 38, MEKK3 PB1 HTS 102, MEKK2wt PB1 HTS 156*, VIM-2 inhibitor -5, IMP-1 inh-1 -1, MEKK2wt confirm 127, MEKK2mut-MEK5 13 and MEKK3 confirm 102.
